pIC50: −log10 of the molar value.
Legend:
[1] = biological target: T1, Amine oxidase [flavin-containing] B (Rattus norvegicus, UniProt P19643); test: Inhibition of MAO-B in Sprague-Dawley rat brain mitochondrial suspension using kynuramine as substrate incubated for 5 mins prior to substrate addition measured for 5 mins by spectrophotometry
T1 sequence (P19643 whole entry): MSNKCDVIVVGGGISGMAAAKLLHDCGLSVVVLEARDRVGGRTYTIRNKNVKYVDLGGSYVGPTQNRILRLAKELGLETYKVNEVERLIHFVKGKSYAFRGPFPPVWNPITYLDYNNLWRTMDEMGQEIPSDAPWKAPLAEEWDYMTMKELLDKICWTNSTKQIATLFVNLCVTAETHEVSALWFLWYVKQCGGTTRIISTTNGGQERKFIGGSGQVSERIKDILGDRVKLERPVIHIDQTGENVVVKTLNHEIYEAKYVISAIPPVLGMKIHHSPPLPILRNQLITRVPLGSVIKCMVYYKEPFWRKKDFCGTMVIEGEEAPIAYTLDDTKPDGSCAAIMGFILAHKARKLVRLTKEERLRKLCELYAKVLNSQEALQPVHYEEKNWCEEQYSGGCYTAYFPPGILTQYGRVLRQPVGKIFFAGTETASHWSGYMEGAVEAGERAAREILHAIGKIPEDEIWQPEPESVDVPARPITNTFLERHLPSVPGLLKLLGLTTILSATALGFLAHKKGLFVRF
How it was run: (§1)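 Crude brain mitochondria from male Sprague-Dawley rats (200–250 g), used at 1 mg/mL. Isoforms separated with clorgyline or (−)-L-deprenyl, both irreversible at 250 nM. 5 min preincubation with compound, final DMSO 5% (v/v). Kynuramine then added at 60 μM (KM), and 4-hydroxyquinoline formation was followed at 314 nm for 5 min. IC50 by nonlinear regression of inhibition vs −log concentration, or % inhibition at 10 or 20 μM. Mean of 2–3 independent experiments.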

[2] = biological target: T2, Amine oxidase [flavin-containing] A (Rattus norvegicus, UniProt P21396); test: Inhibition of MAO-A in Sprague-Dawley rat brain mitochondrial suspension using kynuramine as substrate incubated for 5 mins prior to substrate addition measured for 5 mins by spectrophotometry
T2 sequence (P21396 whole entry): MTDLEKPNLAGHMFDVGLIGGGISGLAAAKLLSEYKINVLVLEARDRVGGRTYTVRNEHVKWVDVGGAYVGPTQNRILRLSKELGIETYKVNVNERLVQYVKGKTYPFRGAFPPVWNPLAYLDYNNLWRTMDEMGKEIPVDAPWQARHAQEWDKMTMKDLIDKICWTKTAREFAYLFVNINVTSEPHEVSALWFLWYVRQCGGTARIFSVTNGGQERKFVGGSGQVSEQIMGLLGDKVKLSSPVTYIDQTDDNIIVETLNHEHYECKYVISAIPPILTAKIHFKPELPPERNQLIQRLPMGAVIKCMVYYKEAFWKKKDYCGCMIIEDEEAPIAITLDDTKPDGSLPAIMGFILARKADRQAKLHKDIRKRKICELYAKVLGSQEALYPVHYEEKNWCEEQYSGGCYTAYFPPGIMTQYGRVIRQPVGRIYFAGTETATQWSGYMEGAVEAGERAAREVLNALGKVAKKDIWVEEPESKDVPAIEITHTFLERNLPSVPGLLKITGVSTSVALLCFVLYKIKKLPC

[3] = biological target: T1, Amine oxidase [flavin-containing] B; test: Inhibition of MAO-B in Sprague-Dawley rat brain mitochondrial suspension using kynuramine as substrate at 10 uM incubated for 5 mins prior to substrate addition measured for 5 mins by spectrophotometry; how it was run: as §1
[4] = biological target: T2, Amine oxidase [flavin-containing] A; test: Ratio of moclobemide IC50 to compound IC50 for Sprague-Dawley rat brain MAO-A
[5] = biological target: T2, Amine oxidase [flavin-containing] A; test: Inhibition of MAO-A in Sprague-Dawley rat brain mitochondrial suspension using kynuramine as substrate at 10 uM incubated for 5 mins prior to substrate addition measured for 5 mins by spectrophotometry
How it was run: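 Male Sprague-Dawley rat brain (200–250 g) crude mitochondrial fraction, 1 mg/mL, stored at −40 °C in isotonic phosphate/KCl buffer pH 7.4. Selective irreversible inhibitors clorgyline and (−)-L-deprenyl (250 nM each) used to separate isoform activities. Test compound preincubated 5 min, final DMSO 5% (v/v). Kynuramine 90 μM (KM) added, 4-hydroxyquinoline formation read at 314 nm for 5 min. […] Mean of 2–3 independent experiments.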

[6] = biological target: T1, Amine oxidase [flavin-containing] B; test: Inhibition of MAO-B in Sprague-Dawley rat brain mitochondrial suspension using kynuramine as substrate at 20 uM incubated for 5 mins prior to substrate addition measured for 5 mins by spectrophotometry; how it was run: as §1

Row | SMILES | pIC50 [2] | inhibition at 10 µM [3] [%] | further results
1 | CNCc1cc(=O)oc2cc(OS(=O)(=O)c3cccc(Cl)c3)ccc12 | 5.28 | – | pIC50 [1]: 5.77
2 | CNC(=O)/C=C1/COc2cc(OS(=O)(=O)c3ccc(C(C)=O)cc3)ccc21 | 7.54 | 0 | –
3 | CCNC(=O)/C=C1/COc2cc(OS(=O)(=O)c3cccc(Cl)c3)ccc21 | 5.38 | 0 | –
4 | CNC(=O)Cc1coc2cc(OS(=O)(=O)c3cccc(Cl)c3)ccc12 | 6.39 | 4 | –
5 | CCNC(=O)Cc1coc2cc(OS(=O)(=O)c3cccc(Cl)c3)ccc12 | – | 0 | inhibition at 10 µM [5]: 31%
6 | O=C1COc2cc(OS(=O)(=O)c3cccc(Cl)c3)ccc21 | – | 0 | inhibition at 10 µM [5]: 17%
7 | CNC(=O)/C=C1/COc2cc(OCc3cccc(Cl)c3)ccc21 | 6.37 | – | pIC50 [1]: 7.44
8 | CNC(=O)Cc1cc(=O)oc2cc(OS(=O)(=O)c3cccc(Cl)c3)ccc12 | 6.95 | – | pIC50 [1]: 5.08
9 | CNC(=O)c1cc(=O)oc2cc(OS(=O)(=O)c3cccc(Cl)c3)ccc12 | – | 9 | inhibition at 10 µM [5]: 8%
10 | NCc1cc(=O)oc2cc(OS(=O)(=O)c3cccc(Cl)c3)ccc12 | 6.00 | – | pIC50 [1]: 5.48
11 | CNC(=O)/C=C1/COc2cc(OS(=O)(=O)c3ccccc3)ccc21 | 7.47 | 0 | –
12 | CNC(=O)/C=C1/COc2cc(OS(=O)(=O)c3cccc(Cl)c3)ccc21 | 7.39 | 0 | –
13 | CNC(=O)/C=C1/COc2cc(OS(=O)(=O)c3cccc(F)c3)ccc21 | 7.39 | – | inhibition at 20 µM [6]: 6%
14 | CNC(=O)/C=C1/COc2cc(OS(=O)(=O)c3ccc(Cl)cc3)ccc21 | 7.92 | 6 | –
15 | CNC(=O)/C=C1/COc2cc(OS(=O)(=O)c3ccc([N+](=O)[O-])cc3)ccc21 | 7.43 | 13 | –
16 | CNC(=O)/C=C1/COc2cc(OS(=O)(=O)c3ccc(S(C)(=O)=O)cc3)ccc21 | 7.72 | 0 | –
17 | CNC(=O)/C=C1/COc2c1ccc(OS(=O)(=O)c1ccccc1)c2C | 8.01 | 5 | –
18 | CNC(=O)/C=C1/COc2c1ccc(OS(=O)(=O)c1ccc(C#N)cc1)c2C | 7.82 | 6 | –

Continued, in another order:

Row | pIC50 [2] | inhibition at 10 µM [3] [%] | SMILES | further results
19 | 7.96 | 0 | CNC(=O)/C=C1/COc2cc(OS(=O)(=O)c3ccc(OC)cc3)ccc21 | –
20 | 8.15 | 0 | CNC(=O)/C=C1/COc2c1ccc(OS(=O)(=O)c1ccc(OC)cc1)c2C | Ratio IC50 [4]: 1000
21 | 8.04 | 17 | CNC(=O)/C=C1/COc2cc(OS(=O)(=O)CCC(F)(F)F)ccc21 | –
22 | 7.96 | 5 | CNC(=O)/C=C1/COc2c1ccc(OS(=O)(=O)CCC(F)(F)F)c2C | –
23 | – | 1 | CC(C)NC(=O)/C=C1/COc2cc(OS(=O)(=O)c3cccc(Cl)c3)ccc21 | inhibition at 10 µM [5]: 14%
24 | 5.51 | – | CNC(=O)Cc1coc2cc(OCc3cccc(Cl)c3)ccc12 | pIC50 [1]: 6.55
25 | 7.72 | 0 | CNC(=O)/C=C1/COc2cc(OS(=O)(=O)c3cccc(C#N)c3)ccc21 | –
26 | 7.35 | – | CNC(=O)/C=C1/COc2cc(OS(=O)(=O)c3ccc(C#N)cc3)ccc21 | inhibition at 20 µM [6]: 10%
27 | 7.80 | 6 | CNC(=O)/C=C1/COc2cc(OS(=O)(=O)c3ccc(Cl)s3)ccc21 | –
28 | 7.62 | 2 | CNC(=O)/C=C1/COc2c1ccc(OS(=O)(=O)c1cccc(Cl)c1)c2C | –
29 | – | 0 | O=C(NCCN1CCOCC1)c1ccc(Cl)cc1 [MOCLOBEMIDE] | –
